Experimental data: publication PMC11604526 (Cell Reports Medicine, 2024)
“Also recorded” adds a separate entry of the source.

Columns and labels:
infarct volume = assay: Infarct volume; format: in vivo; settings: Nissl staining 12 days after stroke; n = 8
Outline: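 Coronal 40 μm vibratome sections were stained in Nissl solution at 40°C for 10 min. Infarct size was measured on microscope images.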

[1] = tested on: extracellular GABA ([GABA]o); assay: Extracellular GABA after tMCAO; format: in vivo, rat; settings: intranasal delivery; Figure 6F; n = 5
GAT-1-Synt1A complex = GAT-1-Synt1A complex (Mus musculus, UniProt P31648); format: in vivo; settings: intranasally given days 5-11 after photothrombotic stroke; n = 5
Outline: (§1)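 Dissected tissue was lysed on ice for 30 min in ice-cold RIPA buffer (50 mM Tris-HCl pH 7.4, 150 mM NaCl, 1 mM EDTA, 1% NP-40, 0.1% SDS, 0.5% deoxycholate, protease inhibitors). Lysates were spun at 12,000 ×g for 15 min at 4°C, and supernatant was precleared 1 h at 4°C with protein G magnetic beads before co-IP. Blots were probed with anti-GAT-1 (1:4000) and anti-syntaxin1A (1:4000).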

[2] = Concentration of ZLQ-3-1 in brain tissue; format: in vivo, rat; settings: intranasal delivery; brain homogenate, LC-MS/MS
Outline: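 Brain tissue was quantified by LC-MS/MS with verapamil run alongside. The test compound eluted at 1.45 min and verapamil at 1.65 min.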

[3] = tested on: pyramidal neurons in the peri-infarct cortex; assay: Fiber photometry of GCaMP6s Ca2+ signal; format: in vivo, mouse; settings: intranasal administration; Figures S6F, S6G
Outline: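 AAV-CaMKII-GCaMP6s was injected into the peri-infarct cortex (AP 0, ML −2.0, DV −1.3 mm from bregma). An optical fibre (230 μm OD, 0.37 NA) was implanted at the same site. GCaMP6s fluorescence was excited with a 488 nm LED at 20 μW at the fibre tip and recorded by fibre photometry.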

GAT-1 [4] = assay: 3H-GABA uptake in HEK293 cells overexpressing GAT-1; format: cell-based; settings: n = 5
Outline: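 HEK293 cells were kept in MEM with 10% FBS and transduced with lentiviral GAT-1-EGFP. These GAT-1-overexpressing cells were incubated with peptide (100 nM), or with the mutant control peptide at the same concentration, before 3H-GABA uptake was measured.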

GAT-1-Synt1A interaction = GAT-1-Synt1A interaction (Rattus norvegicus, UniProt P23978); assay: Co-IP of Synt1A-GAT-1 complexes after tMCAO; format: in vivo; settings: intranasally given days 5-11 after stroke
Outline: as §1

[5] = tested on: layer 5 peri-infarct pyramidal neurons; assay: Whole-cell recordings in acute brain slices from treated mice; format: in vivo, mouse; settings: intranasal administration
GAT-1 [6] = target: GAT-1 (Mus musculus, UniProt P31648); assay: 3H-GABA uptake assay in cultured neurons; format: cell-based; settings: 1 h drug preincubation; 10 nM 3H-GABA + 30 μM GABA, 37°C 1 h; n = 5
Outline: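 Primary cortical neurons from E16 mice were grown on poly-L-ornithine in Neurobasal with 2% B27. Cells were rinsed twice in 37°C HBSS, equilibrated 10 min, then preincubated 1 h in drug-containing HBSS. Uptake was started with 3H-GABA (10 nM final) plus unlabeled GABA (30 μM final), 37°C for 1 h. It was stopped by three ice-cold HBSS washes, solubilised in 0.1 M NaOH, and read by scintillation counting plus BCA protein assay. Analysis used a two-tailed t test.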

mice [7] = assay: Open field test; format: in vivo, mouse; settings: 5 min; n = 14
rats subjected to tMCAO [8] = assay: Morris water maze after tMCAO; format: in vivo; settings: rat tMCAO, intranasal days 5-11
Outline: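 Rats were habituated to the maze (180 cm diameter, opacified water, drained daily) 1 day beforehand. In learning trials, rats swam up to 60 s to reach a hidden platform 1.2 cm below the surface. A probe trial without the platform ran 24 h after the last learning trial. Swimming was recorded by overhead video tracking.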

[9] = tested on: mice with photothrombotic stroke; assay: Motor function; format: in vivo, mouse
Outline: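 Photothrombotic stroke was induced with rose bengal, holding body temperature at 37 ± 0.5°C. For grid walking, each mouse walked freely for 5 min on a wire grid 50 cm high. For the cylinder task, mice explored a clear cylinder (15 cm tall, 10 cm diameter) for 5 min, and only rears with both forelimbs clearly visible were timed. Tests ran 7 days before stroke and at set days after stroke.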

rats subjected to tMCAO [10] = assay: Sensorimotor function after tMCAO; format: in vivo; settings: rat tMCAO, intranasal days 5-11 after stroke
Outline: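 For grid walking, rats walked 5 min on a wire grid 60 cm high. For the cylinder task, rats explored a cylinder (30 cm tall, 20 cm diameter) for 5 min. For sticky tape, rats were handled 30 min/day for 3 days first. Ratio of interest = seconds attending to stimulus/30, averaging the best two trials. Sticky-tape ratio = left forepaw ratio/right forepaw ratio.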

mice [11] = assay: Conditioned place preference; format: in vivo, mouse; settings: n = 10
Outline: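 During pretest and test, mice had free access to both chambers for 15 min. Vehicle-group mice received vehicle injections morning and afternoon; all other steps matched the compound group. Apparatus was cleaned with 75% alcohol after each pretest, training and test session.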

[12] = tested on: extracellular GABA ([GABA]o); assay: Extracellular GABA in peri-infarct cortex; format: in vivo, mouse; settings: intranasal administration; Figure S6A; n = 5
Outline: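 A CMA7 microdialysis probe was placed in peri-infarct cortex (AP 0, ML −0.65, DV −1.5 mm from bregma). It was perfused at 1 μL/min with bicarbonate-buffered saline containing 10 mM glucose. Dialysate was collected in 20-min fractions over 2 h, and the second fraction was analysed. GABA was measured by ELISA (activator, 37°C for 15 min in the dark, stop solution, A450).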

[13] = 5 mg/kg intranasally days 5-11 after stroke, test day 12

Glucose-D-Arg-Dmt-Cha-D-Lys-D-Arg-NH2 [ZLQ-3-1]
infarct volume (infarct volume): did not change infarct volume
stroke-induced increase in [GABA]o in the peri-infarct cortex [1]: reversed
stroke-induced GAT-1-Synt1A interaction, intranasal dosing (GAT-1-Synt1A complex): reversed stroke-induced GAT-1-Synt1A interaction
brain exposure of ZLQ-3-1 (time course of concentrations in brain tissue) [2]: rapid and long-lasting brain exposure; also recorded: high brain exposure
stroke-induced decline in cortical excitability, WT mice [3]: prevented stroke-induced decline in cortical excitability
reuptake of GABA by GAT-1, HEK293 cells overexpressing GAT-1 (GAT-1 [4]): did not directly affect the reuptake of GABA by GAT-1
stroke-induced GAT-1-Synt1A interaction in the hippocampus (GAT-1-Synt1A interaction): reversed stroke-induced GAT-1-Synt1A interaction
stroke-induced GAT-1-Synt1A interaction in the peri-infarct cortex (GAT-1-Synt1A interaction): reversed stroke-induced GAT-1-Synt1A interaction
stroke-induced increase in tonic inhibition ([5]; Figures S6B, S6C): reversed stroke-induced increases
inhibitory synaptic transmission (sIPSC) ([5]; Figures S6D, S6E): increased inhibitory synaptic transmission
3H-GABA uptake in cultured neurons (GAT-1 [6]): significantly increased ^3H-GABA uptake
locomotor activity (open field test: total distance, velocity) (mice [7]): did not affect locomotor activity
swimming speed (rats subjected to tMCAO [8]): did not affect swimming speed
target entries in the probe test (rats subjected to tMCAO [8]): increased target entries
time spent in target quadrant in the probe test (rats subjected to tMCAO [8]): increased
latency (time to reach the platform) (rats subjected to tMCAO [8]; training trials): significantly decreased latency
impairment of motor functions, intranasal 5 mg/kg [9, 13]: attenuated the impairment of motor functions
motor functional recovery of ZLQ-3-1-treated versus ZLQ-3-treated mice [9, 13]: better motor functional recovery than ZLQ-3-treated mice
impairment of motor functions, intraperitoneal dosing ([9]; 2.5, 5, 10, or 20 mg/kg i.p. days 5-11 after stroke, test day 12): attenuated the impairment of motor functions dose dependently
long-term motor functional recovery, WT mice ([9]; intranasal treatment days 5-11 after stroke, Figure S5K): long-lasting motor functional recovery effects
foot faults in the grid-walking task (rats subjected to tMCAO [10]): decreased foot faults
forelimb sticky-tape ratio in modified sticky-tape test (rats subjected to tMCAO [10]): increased forelimb sticky-tape ratio
forelimb symmetry index in the cylinder task (rats subjected to tMCAO [10]): decreased
somatosensory and motor functions (rats subjected to tMCAO [10]; tests days 4, 12, 19, 26): significantly improved somatosensory and motor functions
conditioned place preference (mice [11]): did not affect
stroke-induced increase in extracellular GABA [12]: reversed stroke-induced increases in extracellular GABA
